# Measurements gathered from unrelated publications.
# Protocols differ between the studies behind these lines.
# Target: Calcium/calmodulin-dependent protein kinase type 1 (CAMK1, Homo sapiens, UniProt Q14012)
Structure (SMILES),test,conditions,measurement,value
O=c1[nH]c2ccccc2n1C1CCN(Cc2ccc(-c3[nH]c4cc5ncnc5cc4nc3-c3ccccc3)cc2)CC1,cell-free assay,0.5 µM,remaining signal,95.1%
C#Cc1n[nH]c2c(-c3cn(C(C)c4ccccn4)c(=O)[nH]c3=O)cc(F)cc12 (stereo not shown),"enzyme activity, inhibitor",1 µM,inhibition,-18.7%
Cn1cc(-c2cc(F)cc(N3CCn4c(cc5c4CCCC5)C3=O)c2CO)cc(Nc2ccc(N3CCN(C4COC4)CC3)cn2)c1=O,"enzyme activity, inhibitor",0.1 µM,inhibition,0%
COc1ncccc1-c1cnn2ccc(N3CCN(C(=O)OC(C)C)CC3)nc12,"binding, competition with immobilised ligand",1 µM,remaining binding,100%
COc1cc(Nc2ncc(F)c(Nc3ccc4c(n3)NC(=O)C(C)(C)O4)n2)cc(OC)c1OC,"binding, competition with immobilised ligand",10 µM,inhibition,97%
CC(C)(C)c1cc(C=C(C#N)C#N)cc(Br)c1O,"enzyme activity, inhibitor",0.5 µM,remaining activity,97.5%
N#CC1(c2ccccn2)CCN(Cc2cc(C(=O)O)c(=O)n3ccccc23)CC1,"cell-free assay, competition with immobilised ligand",1 µM,remaining binding,76%
Cc1nn(C)cc1-c1nc2c(N3CCN(Cc4ccc(Cl)cc4)CC3)c(Cl)cnc2[nH]1,"binding, competition with immobilised ligand",1 µM,remaining binding,100%
Cn1cncc1[C@@](O)(COc1ccc(C#N)cc1-c1ccc(OC(F)(F)F)cc1)c1ccc(C#N)cc1,"cell-free assay, competition with immobilised ligand",1 µM,remaining binding,100%
C#Cc1n[nH]c2c(-c3cn([C@@H](C)c4ccccc4)c(=O)[nH]c3=O)cc(F)cc12,"enzyme activity, inhibitor",0.1 µM,inhibition,14.4%
